ChEMBL document CHEMBL3232843, “Novel pyrrolidine diketopiperazines selectively inhibit melanoma cells via induction of late-onset apoptosis” (J Med Chem, 2014)
Activity calls are given as the source filed them. No cut-off for these calls is given here.

Tests used:
M14 [1] = assay: Cytotoxicity against human M14 cells assessed as cell viability after 4 hrs using bis-AAF-R110 as substrate by ApoTox-Glo triplex assay; format: functional, cell-based
How it was run: (§1)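 M14 cells, 1250 per well, in serum-free DMEM, settled 4 h, then given 1:3 serial dilutions. Ionomycin, terfenadine and panobinostat were the controls. Incubated 4, 24, 48 or 72 h at 37 °C. A reagent containing 400 µM GF-AFC (live-cell protease, ex 400/em 505 nm) and 400 µM bis-AAF-R110 (dead-cell protease, ex 485/em 520 nm) was applied for 30 min at 37 °C. Caspase-Glo 3/7 (DEVD) luminescence was then read after 30 min at room temperature.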

M14 [2] = assay: Induction of apoptosis human M14 cells assessed as caspase activity after 4 to 24 hrs using DEVD peptide as substrate by ApoTox-Glo triplex assay; format: functional, cell-based; how it was run: as §1
M14 [3] = assay: Cytotoxicity against human M14 cells assessed as cell viability after 4 hrs using GF-AFC as substrate by ApoTox-Glo triplex assay; format: functional, cell-based
How it was run: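 M14 #5 cells, 1250 per well in serum-free DMEM, pre-incubated 4 h at 37 °C, 5% CO2. Compounds added as 1:3 serial dilutions; incubated 4, 24, 48 and 72 h. Per time point, a reagent containing 400 µM GF-AFC (live-cell protease) and 400 µM bis-AAF-R110 (dead-cell protease) was added for 30 min at 37 °C, then fluorescence was read. Caspase-Glo 3/7 was added next, 30 min at room temperature, then luminescence.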

A549 [4] = assay: Cytotoxicity against human A549 cells at 100 uM after 72 hrs by CellTiter-Glo luminescence assay; format: functional; conditions: A549, 72 h
How it was run: (§2)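 1250 cells per well in serum-free medium (F12 for CHO-K1 and A549, DMEM for M14). Compounds given as 10-point 1:3 serial dilutions from a 300 µM stock, plus a gefitinib control. Incubated 72 h at 37 °C, 5% CO2. CellTiter-Glo added for 15 min at room temperature, then luminescence read. Viability normalized to media-only wells (0%) and 1% DMSO wells (100%). Run in triplicate.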

M14 [5] = assay: Cytotoxicity against human M14 cells at 100 uM after 72 hrs by CellTiter-Glo luminescence assay; format: functional; conditions: M14, 72 h; how it was run: as §2
[6] = Cytotoxicity against CHOK1 cells at 100 uM after 72 hrs by CellTiter-Glo luminescence assay; format: cell-based, Cricetulus griseus; conditions: chinese hamster, CHO-K1 cells; read-out: INH; how it was run: as §2
[7] = Cytotoxicity against human M262 cells expressing B-raf V600E mutant; format: functional, cell-based
[8] = Cytotoxicity against human M229 cells expressing B-raf V600E mutant; format: functional, cell-based
[9] = Cytotoxicity against human M263 cells expressing B-raf V600E mutant; format: functional, cell-based
[10] = Cytotoxicity against human M238 cells expressing B-raf V600E mutant; format: functional, cell-based
[11] = Cytotoxicity against human M321 cells expressing B-raf V600E mutant; format: functional, cell-based
[12] = Cytotoxicity against human M249 cells expressing B-raf V600E mutant; format: functional, cell-based
M14 [13] = assay: Cytotoxicity against human M14 cells expressing […] mutant; format: functional, cell-based
SK-MEL-28 = assay: Cytotoxicity against human SK-MEL-28 cells expressing B-raf V600E mutant; format: functional, cell-based
M14 [14] = assay: Cytotoxicity against human M14 cells after 72 hrs by CellTiter-Glo luminescence assay; format: functional, cell-based; conditions: M14, 72 h; how it was run: as §2
A549 [15] = assay: Cytotoxicity against human A549 cells after 72 hrs by CellTiter-Glo luminescence assay; format: functional, cell-based; conditions: A549, 72 h; how it was run: as §2
[16] = Cytotoxicity against CHOK1 cells after 72 hrs by CellTiter-Glo luminescence assay; format: cell-based; conditions: Cricetulus griseus, CHO-K1, 72 h; how it was run: as §2

For `CC(C)(C)c1ccc(C(O)CCCN2CCC(C(O)(c3ccccc3)c3ccccc3)CC2)cc1` (stereo unspecified), the Activity (M14 [1]) was “Active”, the Activity (M14 [2]) was “Active” and the Activity (M14 [3]) was “Active”.

`CCC[C@@H]1CNC(=O)C(=O)N1C[C@@H]1CCCN1C[C@@H](Cc1ccc(O)cc1)N1C[C@@H](Cc2ccc(O)cc2)N(CC(CC)c2ccccc2)C(=O)C1=O` (stereo partly specified) gave an inhibition at 100 µM (A549 [4]) of 8%, an inhibition at 100 µM (M14 [5]) of 14% and a cytotoxicity at 72 h, 100 µM [6] of 59%.

With `CCC[C@@H]1CNC(=O)C(=O)N1C[C@@H]1CCCN1C[C@@H](Cc1ccc(O)cc1)N1C[C@@H](Cc2ccc(O)cc2)N(CC2CCCC2)C(=O)C1=O` the inhibition at 100 µM (A549 [4]) was 14%, the inhibition at 100 µM (M14 [5]) was 25% and the cytotoxicity at 72 h, 100 µM [6] was 11%.

With `CCCS(=O)(=O)Nc1ccc(F)c(C(=O)c2c[nH]c3ncc(-c4ccc(Cl)cc4)cc23)c1F` [VEMURAFENIB] the IC50 [7] was 100 nM, the IC50 [8] was 100 nM and the IC50 [9] was 100 nM. It also gave an IC50 [10] of 100 nM, an IC50 [11] of 100 nM and an IC50 [12] of 100 nM. The IC50 (M14 [13]) was 150 nM and the IC50 (SK-MEL-28) was 100 nM.

For `CCC[C@H]1CNC(=O)C(=O)N1C[C@@H]1CCCN1C[C@@H](CC1CCCCC1)N1C[C@H](Cc2ccc(O)cc2)N(CCC23CC4CC(CC(C4)C2)C3)C(=O)C1=O`, the IC50 (M14 [14]) was over 50000 nM, the IC50 (A549 [15]) was over 50000 nM and the IC50 [16] was over 50000 nM.

Molecule `CCC[C@@H]1CNC(=O)C(=O)N1C[C@@H]1CCCN1C[C@@H](Cc1ccc(O)cc1)N1C[C@H](Cc2ccc(O)cc2)N(CC(CC)c2ccccc2)C(=O)C1=O` (stereo partly specified) has an inhibition at 100 µM (A549 [4]) of 4%, an inhibition at 100 µM (M14 [5]) of 7% and a cytotoxicity at 72 h, 100 µM [6] of 48%.

`CCC[C@@H]1CNC(=O)C(=O)N1C[C@@H]1CCCN1C[C@H](Cc1ccc(O)cc1)N1C[C@H](Cc2ccc(O)cc2)N(CC2CCCC2)C(=O)C1=O` gave an inhibition at 100 µM (A549 [4]) of 0%, an inhibition at 100 µM (M14 [5]) of 15% and a cytotoxicity at 72 h, 100 µM [6] of 7%.
